Data on seven molecules can be found in ChEMBL document CHEMBL3286120, “Design and synthesis of novel soluble 2,5-diketopiperazine derivatives as potential anticancer agents” (Eur J Med Chem, 2014).

By IC50 is commonly meant the point on the concentration scale where inhibition reaches its midpoint.

One assay has as its system U-937. As to the kind of experiment: Cytotoxicity against human U937 cells assessed as reduction in cell viability after 72 hrs by CCK8 assay. It is filed as functional, cell-based. In a few lines:
(§1)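 Cells kept in RPMI or DMEM with 10% FBS and 1% penicillin/streptomycin at 37 °C in 5% CO2. Seeded at 400-800 cells/well in 384-well plates and exposed to varying compound concentrations, with solution-only control, for 72 h. CCK8 reagent added, then absorbance read at 450 nm. Plinabulin and TSA were positive controls. Mean SD of three experiments.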

The next assay concerns HL-60. Briefly: Cytotoxicity against human HL60 cells assessed as reduction in cell viability after 72 hrs by CCK8 assay. It is filed as functional, cell-based. The essentials:
as §1

Another assay concerns A549. Briefly: Cytotoxicity against human A549 cells assessed as reduction in cell viability after 72 hrs by CCK8 assay. It is filed as functional, cell-based. In a few lines:
as §1
(Tetrazolium dyes change colour on reduction, which living cells bring about.)

The nature of assay [1]: Cytotoxicity against human BGC823 cells assessed as reduction in cell viability after 72 hrs by CCK8 assay. It counts as functional, cell-based, BGC-823. In a few lines:
as §1

In another assay the test system is HeLa. As to the kind of experiment: Cytotoxicity against human HeLa cells assessed as reduction in cell viability after 72 hrs by CCK8 assay. It counts as functional, cell-based. The essentials: as §1
The test system of another assay is MCF7. As to the kind of experiment: Cytotoxicity against human MCF7 cells assessed as reduction in cell viability after 72 hrs by CCK8 assay. It counts as functional, cell-based. In a few lines:
as §1

A short description of assay [2]: Cytotoxicity against human HuH7 cells assessed as reduction in cell viability after 72 hrs by CCK8 assay. It counts as functional, cell-based, Huh-7. The essentials: as §1
A further assay relates to NCI-H1975. Briefly: Cytotoxicity against human NCI-H1975 cells assessed as reduction in cell viability after 72 hrs by CCK8 assay. It counts as functional, cell-based. The essentials:
as §1

The subject of the next assay is K562. Briefly: Cytotoxicity against human K562 cells assessed as reduction in cell viability after 72 hrs by CCK8 assay. It counts as functional, cell-based. In a few lines: as §1
The test system of the next assay is MOLT-4. Briefly: Cytotoxicity against human MOLT4 cells assessed as reduction in cell viability after 72 hrs by CCK8 assay. It is filed as functional, cell-based. The essentials:
as §1

[3] abbreviates: Homo sapiens, U-937, 72 h, read-out: IC50.
Where [4] appears, read: Homo sapiens, HL-60, 72 h, read-out: IC50.
[5] abbreviates: Homo sapiens, A549, 72 h, read-out: IC50.
The mark [6] stands for this setting: Homo sapiens, BGC-823, 72 h, read-out: IC50.
Setting [7] is: Homo sapiens, HeLa, 72 h, read-out: IC50.
Setting [8] is: Homo sapiens, MCF7, 72 h, read-out: IC50.
Setting [9] is: Homo sapiens, Huh-7, 72 h, read-out: IC50.
Where [10] appears, read: Homo sapiens, K562, 72 h, read-out: IC50.
Setting [11] is: Homo sapiens, MOLT-4, 72 h, read-out: IC50.

SMILES strings stand for the structures.

Turning to `C=CCn1c(=O)/c(=C\c2cc(OC)c(OC)c(OC)c2)[nH]c(=O)/c1=C\c1cccc(Br)c1`, the IC50 entry (in the assay on U-937 (u-937); with HL-60 (hl-60); with A549 (a549); in [1] (bgc-823); in the assay on HeLa (hela); with MCF7 (mcf7)) was “Not Active” each time. In addition, the IC50 entry (in assay [2] (huh-7); with NCI-H1975 (nci-h1975); in the assay on K562 (k562); with MOLT-4 (molt-4)) was “Not Active” in each case.
With `C=CCn1c(=O)/c(=C\c2cccc(Br)c2)[nH]c(=O)/c1=C\c1ccccc1OC`, the IC50 in the assay on U-937 (setting [3]) amounted to 1100 nM; in the assay on HL-60 (setting [4]), 5200 nM; in the assay with A549 (setting [5]) it was 5400 nM; in assay [1] (setting [6]) it was 5900 nM; in the assay with HeLa (setting [7]), 5400 nM; with MCF7 (setting [8]), 5400 nM. Moreover, the IC50 in assay [2] (setting [9]) was 2300 nM; in the assay with NCI-H1975 (nci-h1975) it was “Not Active”; in the assay with K562 (setting [10]), 2400 nM; in the assay with MOLT-4 (setting [11]), 5000 nM.
For `C=CCn1c(=O)/c(=C\c2ccc(Cl)c(Cl)c2)[nH]c(=O)/c1=C\c1ccccc1OC`, the half-maximal inhibitory concentration (IC50) result (with U-937 (u-937); in the assay on HL-60 (hl-60); with A549 (a549); in assay [1] (bgc-823); in the assay on HeLa (hela); with MCF7 (mcf7)) was “Not Active” each time. The IC50 result (in [2] (huh-7); with NCI-H1975 (nci-h1975); in the assay with K562 (k562); with MOLT-4 (molt-4)) was “Not Active” throughout.
`C=CCn1c(=O)/c(=C\c2cc(Br)ccc2F)[nH]c(=O)/c1=C\c1ccccc1OC`: the IC50 in the assay with U-937 (setting [3]) is 4700 nM; in the assay on HL-60 (setting [4]), 17400 nM; in the assay on A549 (a549) it was “Not Active”; in [1] (bgc-823) it was “Not Active”; in the assay with HeLa (setting [7]), 34600 nM; with MCF7 (setting [8]), 28100 nM. In addition, the IC50 result was “Not Active” in [2] (huh-7), “Not Active” with NCI-H1975 (nci-h1975), 5100 nM in the assay with K562 (setting [10]) and 12900 nM with MOLT-4 (setting [11]).
Regarding `C=CCn1c(=O)/c(=C\c2ccc(F)c(Br)c2)[nH]c(=O)/c1=C\c1ccccc1OC`, the IC50 result (in the assay on U-937 (u-937); in the assay with HL-60 (hl-60); with A549 (a549); in [1] (bgc-823); with HeLa (hela); with MCF7 (mcf7)) was “Not Active” throughout. The concentration for half-maximal inhibition (IC50) result (in assay [2] (huh-7); in the assay with NCI-H1975 (nci-h1975); with K562 (k562); in the assay with MOLT-4 (molt-4)) was “Not Active” each time.
On to `C=CCn1c(=O)/c(=C\c2ccc(C)cc2)[nH]c(=O)/c1=C\c1ccccc1OC`, for which the IC50 entry (in the assay on U-937 (u-937); in the assay with HL-60 (hl-60); with A549 (a549); in assay [1] (bgc-823); with HeLa (hela); in the assay with MCF7 (mcf7)) was “Not Active” each time. Also, the IC50 entry (in assay [2] (huh-7); with NCI-H1975 (nci-h1975); in the assay with K562 (k562); in the assay with MOLT-4 (molt-4)) was “Not Active” each time.
For `CC(/C=C/C(=O)NO)=C\[C@@H](C)C(=O)c1ccc(N(C)C)cc1` [TRICHOSTATIN], the half-maximal inhibitory concentration (IC50) in the assay on U-937 (setting [3]) came to 100 nM; with HL-60 (setting [4]) it was 80 nM; in the assay on A549 (setting [5]), 50 nM; in assay [1] (setting [6]) it was 80 nM; in the assay on HeLa (setting [7]), 110 nM; in the assay on MCF7 (setting [8]) it was 60 nM. The IC50 amounted to 100 nM in assay [2] (setting [9]); 210 nM in the assay on NCI-H1975 (Homo sapiens, NCI-H1975, 72 h, read-out: IC50); 410 nM in the assay with K562 (setting [10]); 30 nM in the assay on MOLT-4 (setting [11]).
